The test system of one experiment is DU-145. The experiment can be described thus: Antiproliferative activity against human androgen-independent prostate carcinoma DU145 cell line by colorimetric assay. The experiment is classed as functional, cell-based. The procedure, abridged:
(§1)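 WST1 tetrazolium salt cleavage by mitochondrial dehydrogenases in viable cells, colorimetric read-out. IC50 given as mean ± SEM from at least two experiments, with four or eight determinations per tested concentration.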

Another experiment deals with MIA PaCa-2. As to the kind of experiment: Antiproliferative activity against human pancreatic carcinoma Mia PaCa2 cell line by colorimetric assay. Format: functional, cell-based. Summed up: as §1
For experiment [1], the target named is T1, M-phase inducer phosphatase 3 (Homo sapiens, UniProt P30307).
T1 sequence (P30307 whole entry): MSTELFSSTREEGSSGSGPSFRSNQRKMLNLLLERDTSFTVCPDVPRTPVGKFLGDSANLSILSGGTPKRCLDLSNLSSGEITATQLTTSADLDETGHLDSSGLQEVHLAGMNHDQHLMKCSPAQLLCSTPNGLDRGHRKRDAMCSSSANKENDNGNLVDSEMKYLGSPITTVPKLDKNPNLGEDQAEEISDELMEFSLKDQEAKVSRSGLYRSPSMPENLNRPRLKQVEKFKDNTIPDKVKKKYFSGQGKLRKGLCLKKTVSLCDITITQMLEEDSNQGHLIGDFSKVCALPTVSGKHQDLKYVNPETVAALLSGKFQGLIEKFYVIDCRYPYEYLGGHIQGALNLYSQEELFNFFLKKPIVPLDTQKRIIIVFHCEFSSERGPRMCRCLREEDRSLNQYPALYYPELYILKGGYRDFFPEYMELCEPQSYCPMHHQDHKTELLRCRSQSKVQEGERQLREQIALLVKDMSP
As to the kind of experiment: Inhibitory activity against recombinant CDC25C. The procedure, abridged:
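Recombinant maltose binding protein (MBP)-CDC25C fusion enzyme, with 3-O-methylfluorescein phosphate (OMFP) as substrate. IC50 given as mean ± SEM from at least two, usually three, independent experiments.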

A value given as a limit tells only on which side of the number the result lay.

Here are results for twelve molecules from ChEMBL document CHEMBL1148551, “Synthesis and biological evaluation of novel heterocyclic quinones as inhibitors of the dual specificity protein phosphatase CDC25C” (Bioorg Med Chem Lett, 2006).

For orientation: IC50 means the concentration at which inhibition is half-maximal.

`CCc1nc2c(o1)C(O)=C/C(=N\CCN(C)C)C2=O`: the IC50 in the experiment on DU-145 was 0.22 µM; in the experiment on MIA PaCa-2 it was 0.44 µM; in experiment [1] it was 0.13 µM.
Regarding `CN(C)CC/N=C1\C=C(O)c2oc(-c3ccccc3)nc2C1=O`, the IC50 is 0.21 µM in the experiment with DU-145, 0.15 µM in the experiment on MIA PaCa-2 and 0.23 µM in experiment [1].
For the molecule `CN(C)CC/N=C1\C=C(O)c2cn(C)cc2C1=O`, the IC50 in experiment [1] was found to be 81 µM.
Turning to `CN(C)CC/N=C1\C=C(O)c2[nH]c(-c3ccccc3)nc2C1=O`, the values for the IC50 (in the experiment with DU-145; in the experiment on MIA PaCa-2; in experiment [1]) were greater than 10 µM, 12 µM and 17 µM, respectively.
The like results for `CN(C)CC/N=C1\C=C(O)c2nc(-c3ccccc3)oc2C1=O` were, in that order, 0.21 µM, 0.15 µM and 0.23 µM.
For `CN(C)CC/N=C1\C=C(O)c2nn(-c3ccccc3)cc2C1=O`, in experiment [1], the IC50 is 12 µM.
`O=C1C(Cl)=C(NCCN2CCOCC2)C(=O)c2ncccc21`: the IC50 with DU-145 turned out to be 2.3 µM; in the experiment on MIA PaCa-2 it was 2.5 µM.
On to `Cc1nc2c(s1)C(O)=C/C(=N\CCN(C)C)C2=O`, for which the values for the IC50 (in the experiment on DU-145; in the experiment on MIA PaCa-2; in experiment [1]) were 0.11 µM, 0.18 µM and 0.15 µM, respectively.
With `CN(C)CC/N=C1\C=C(O)c2cn(-c3ccccc3)nc2C1=O`, the IC50 in experiment [1] was found to be 12 µM.
With `CCc1nc2c(o1)C(=O)C(NCCN(C)C)=CC2=O`, the values for the IC50 (in the experiment with DU-145; in the experiment with MIA PaCa-2; in experiment [1]) were 0.22 µM, 0.44 µM and 0.13 µM, respectively.
As for `CCc1nc2c([nH]1)C(=O)/C(=N/CCN(C)C)C=C2O`, the results for the IC50 (in the experiment on DU-145; with MIA PaCa-2; in experiment [1]) were greater than 10 µM, 18 µM and 12 µM, respectively.
For the molecule `CC1=CC(=O)c2ccccc2C1=O` [MENADIONE], the IC50 was 11 µM in the experiment with DU-145 and 6.2 µM in the experiment on MIA PaCa-2.
